How the values were obtained:
[1] = Drug uptake in mouse Astrocyte cells expressing OATPIC4/5/6 at 100 uM incubated for 30 mins in presence of naringin by liquid scintillation counter analysis; type: ADME, cell-based; conditions: 0.5 h
Outline: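 Astrocytes preincubated 10 min with naringin (100 μM), then incubated with substrate (100 μM) plus naringin in HBSS pH 7.4 for 30 min at 37 °C. Uptake normalized to protein and expressed relative to control; one-way ANOVA with Dunnett's test.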

[2] = Drug uptake in human U-87 MG cells expressing OATPIC1 at 100 uM incubated for 30 mins in presence of diclofenac by HPLC analysis; type: ADME, cell-based; conditions: u-87mg atcc, 0.5 h
Outline: (§1)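 U-87MG cells preincubated 10 min with diclofenac or flufenamic acid (100 μM), then co-incubated with the compound (100 μM) plus inhibitor in HBSS pH 7.4 for 30 min at 37 °C. Uptake quantified by HPLC, normalized to protein and expressed as % of control. One-way ANOVA with Dunnett's test; n = 3.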

[3] = Prodrug conversion in human U-87 MG cells expressing OATPIC1 assessed as OATPIC1 mediated drug release at 100 uM incubated for 30 mins by HPLC analysis; type: ADME, cell-based; conditions: u-87mg atcc, 0.5 h
Outline: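 U-87MG cells incubated with prodrug at 100 μM for 30 min at 37 °C in HBSS. Released parent drug in cell lysate measured by HPLC and normalized to protein, alongside uptake of the parent drug itself; n = 3–6.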

[4] = Chemical stability in Tris-HCI buffer at pH 7.4 at 100 uM and measured after 24 hrs by HPLC analysis; type: physicochemical; conditions: pH 7.4, 24 h
Outline: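 Prodrug (100 μM initial, from 10 mM DMSO stock; 2% DMSO) incubated at 37 °C in 50 mM Tris–HCl pH 7.4 for 24 h. Samples taken at intervals, quenched 1:1 with ACN, analysed by HPLC-UV (230–240 nm). Pseudo-first-order t1/2 taken from the slope of log remaining prodrug vs time.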

[5] = Drug uptake in human U-87 MG cells expressing OATPIC1 at 100 uM incubated for 30 mins in presence of flufenamic acid by HPLC analysis; type: ADME, cell-based; conditions: u-87mg atcc, 0.5 h; outline: as §1
[6] = Drug uptake in human U-87 MG cells expressing OATPIC1 assessed as Vmax at 200 uM incubated for 30 mins by Michaelis-Menten analysis; type: ADME, cell-based; conditions: u-87mg atcc, 0.5 h
Outline: (§2)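 U-87MG cells seeded at 1 × 10^5/well and used 1 day later. After 10 min preincubation in HBSS pH 7.4 at 37 °C, compounds added at 5–400 μM for 30 min at 37 °C. Cells washed with ice-cold HBSS, lysed in 0.1 M NaOH, acidic-ACN precipitated, analysed by HPLC against a spiked lysate standard curve, and normalized to Bradford protein. Km/Vmax fitted by Michaelis–Menten; n = 3 biological replicates.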

[7] = Prodrug conversion in JAXC57BL/6 mouse brain assessed as total amount of prodrug and ketoprofen level at 25 micromol/kg,ip and measured after 30 mins by LC-MS/MS analysis; type: ADME, tissue-based; conditions: in vivo, 0.5 h, dose 25 µmol/kg
Outline: (§3)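 Male C57BL/6J mice, seven weeks old, given an ip bolus of 25 μmol/kg. Formulation 2.5 mM in saline with 30% Macrogol 15-hydroxystearate and 3% DMSO. Pentobarbital anaesthesia, then transcardial perfusion with ice-cold saline for 1 min. Whole brain (minus cerebellum and pons) taken at 30 min, homogenized in Tris pH 7.4, ACN-precipitated with labetalol internal standard, and quantified by LC–MS/MS in nmol/g.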

[8] = Drug uptake in mouse Astrocyte cells expressing OATPIC4/5/6 assessed as Vmax at 200 uM incubated for 30 mins by Michaelis-Menten analysis; type: ADME, cell-based; conditions: 0.5 h
Outline: (§4)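 Primary astrocytes from neonatal (P0–2) C57BL/6JOlaHsd pups, microglia removed at day 7, seeded at 10^4 cells/well 3 days before assay. Substrate added at 5–400 μM in HBSS pH 7.4 for 30 min at 37 °C. [3H]-estrone-3-sulfate measured by liquid scintillation and prodrugs by HPLC; normalized to protein. Km/Vmax fitted by Michaelis–Menten.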

[9] = Drug uptake in JAXC57BL/6 mouse brain at 25 micromol/kg,ip and measured after 30 mins by LC-MS/MS analysis; type: ADME, tissue-based; conditions: in vivo, 0.5 h, dose 25 µmol/kg; outline: as §3
[10] = Drug uptake in mouse Astrocyte cells expressing OATPIC4/5/6 at pH 4.5 to 8.5 at 100 uM incubated for 30 mins by liquid scintillation counter analysis; type: ADME, cell-based; conditions: pH 4.5, 0.5 h
Outline: (§5)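 Mouse primary astrocytes incubated with [3H]-estrone-3-sulfate for 30 min at 37 °C in HBSS at pH 4.5–8.5 (MES or HEPES buffer). At pH 7.4, uptake was also run with choline chloride in place of Na+. Read by liquid scintillation counting and normalized to protein; n = 3 biological replicates.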

[11] = Drug uptake in mouse Astrocyte cells expressing OATPIC4/5/6 at 100 uM incubated for 30 mins in absence of Na+ ions by liquid scintillation counter analysis; type: ADME, cell-based; conditions: 0.5 h; outline: as §5
[12] = Drug uptake in mouse Astrocyte cells expressing OATPIC4/5/6 at 5 to 400 uM incubated for 30 mins by liquid scintillation counter analysis; type: ADME, cell-based; conditions: 0.5 h, dose 5-400 µM; outline: as §4
[13] = Drug uptake in mouse Astrocyte cells expressing OATPIC4/5/6 at 100 uM incubated for 30 mins in presence of Na+ ions by liquid scintillation counter analysis; type: ADME, cell-based; conditions: 0.5 h; outline: as §5
[14] = Drug uptake in human U-87 MG cells expressing OATPIC1 at pH 4.5 to 8.5 at 100 uM incubated for 30 mins by HPLC analysis; type: ADME, cell-based; conditions: u-87mg atcc, pH 4.5, 0.5 h
Outline: (§6)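 U-87MG cells incubated with T4 for 30 min at 37 °C in HBSS buffered with HEPES (pH 7.4, 8.5) or MES (pH 4.5–6.5). For Na+-free conditions, choline chloride replaced NaCl at pH 7.4. Lysates analysed by HPLC and normalized to protein; mean ± SD, n = 3 biological replicates.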

[15] = Drug uptake in human U-87 MG cells expressing OATPIC1 at 100 uM incubated for 30 mins in presence of Na+ ions by HPLC analysis; type: ADME, cell-based; conditions: u-87mg atcc, 0.5 h; outline: as §6
[16] = Drug uptake in human U-87 MG cells expressing OATPIC1 at 5 to 400 uM incubated for 30 mins by HPLC analysis; type: ADME, cell-based; conditions: u-87mg atcc, 0.5 h, dose 5-400 µM; outline: as §2
[17] = Drug uptake in human U-87 MG cells expressing OATPIC1 at 100 uM incubated for 30 mins in absence of Na+ ions by HPLC analysis; type: ADME, cell-based; conditions: u-87mg atcc, 0.5 h; outline: as §6

SMILES | Drug uptake [1] | Drug uptake [2] | Drug metabolism [3] | Stability [4] | Drug uptake [5] | also measured
N[C@@H](Cc1cc(I)c(OC(=O)c2ccccc2O)c(I)c1)C(=O)O | Not Active | Active | Metabolite_Detected | Stable | Active | –
COc1ccc2cc([C@H](C)C(=O)Oc3c(I)cc(C[C@H](N)C(=O)O)cc3I)ccc2c1 | Active | Active | Metabolite_Detected | Stable | Active | –
CC(C(=O)O)c1cccc(C(=O)c2ccccc2)c1 (racemic) [KETOPROFEN] | – | – | – | – | – | Drug uptake [9]: 0.22 nmol/g
C[C@]12CC[C@@H]3c4ccc(OS(=O)(=O)O)cc4CC[C@H]3[C@@H]1CCC2=O [ESTRONE SULFURIC ACID] | Not Active | – | – | – | – | Drug uptake [10]: Active; Drug uptake [11]: Active; Drug uptake [12]: Active; Drug uptake [13]: Active
N[C@@H](Cc1cc(I)c(Oc2cc(I)c(O)c(I)c2)c(I)c1)C(=O)O [LEVOTHYROXINE] | – | Not Active | – | – | Not Active | Drug uptake [14]: Active; Drug uptake [15]: Active; Drug uptake [16]: Active; Drug uptake [17]: Active

The next lines start with results.

Drug uptake [1] | Drug uptake [2] | Drug metabolism [3] | Stability [4] | Drug uptake [5] | SMILES | also measured
Not Active | Not Active | Metabolite_Detected | Stable | Not Active | CC(C(=O)Oc1c(I)cc(C[C@H](N)C(=O)O)cc1I)c1ccc(-c2ccccc2)c(F)c1 (stereo not given in full) | –
Not Active | Active | Metabolite_Detected | Stable | Active | N[C@@H](Cc1cc(I)c(Oc2cc(I)c(OC(=O)c3ccccc3O)c(I)c2)c(I)c1)C(=O)O | –
Active | Not Active | Metabolite_Detected | Stable | Active | COc1ccc2cc([C@H](C)C(=O)Oc3c(I)cc(Oc4c(I)cc(C[C@H](N)C(=O)O)cc4I)cc3I)ccc2c1 | –
Not Active | Active | Metabolite_Detected | Stable | Active | CC(C(=O)Oc1c(I)cc(C[C@H](N)C(=O)O)cc1I)c1cccc(C(=O)c2ccccc2)c1 (stereo not given in full) | Vmax [6]: 1.27 nmol/min/mg
Not Active | Not Active | Metabolite_Detected | Stable | Not Active | CC(C(=O)Oc1c(I)cc(Oc2c(I)cc(C[C@H](N)C(=O)O)cc2I)cc1I)c1ccc(-c2ccccc2)c(F)c1 (stereo not given in full) | –
Not Active | Not Active | Metabolite_Detected | Stable | Not Active | CC(C(=O)Oc1c(I)cc(Oc2c(I)cc(C[C@H](N)C(=O)O)cc2I)cc1I)c1cccc(C(=O)c2ccccc2)c1 (stereo not given in full) | Drug uptake [7]: 0.78 nmol/g; Vmax [8]: 5.5 nmol/min/mg

From ChEMBL document CHEMBL5390271, “Targeting Glial Cells by Organic Anion-Transporting Polypeptide 1C1 (OATP1C1)-Utilizing l-Thyroxine-Derived Prodrugs” (J Med Chem, 2023)
